Shown are actives, neighbours in structure and some others; about 1.8% of the full set was active somewhere.
CXCR6 inh – CXCR6 receptor inhibitors, primary screen, cell-based, beta-arrestin, luminescence, CHO-K1 PathHunter, 1536-well | AID 602244, 2012 | inhibition, % at 20 µM | 0.36% of 360,000 active | C-X-C chemokine receptor type 6 (Homo sapiens), O00574; in the data active = inhibition above about 34%, passing the limit was not always enough;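 also: antagonist mode with CXCL16 agonist at 10 nM final; 0% = 10 nM CXCL16 with DMSO and 100% = unstimulated wells without agonist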
Target sequence (O00574 whole entry, looked up): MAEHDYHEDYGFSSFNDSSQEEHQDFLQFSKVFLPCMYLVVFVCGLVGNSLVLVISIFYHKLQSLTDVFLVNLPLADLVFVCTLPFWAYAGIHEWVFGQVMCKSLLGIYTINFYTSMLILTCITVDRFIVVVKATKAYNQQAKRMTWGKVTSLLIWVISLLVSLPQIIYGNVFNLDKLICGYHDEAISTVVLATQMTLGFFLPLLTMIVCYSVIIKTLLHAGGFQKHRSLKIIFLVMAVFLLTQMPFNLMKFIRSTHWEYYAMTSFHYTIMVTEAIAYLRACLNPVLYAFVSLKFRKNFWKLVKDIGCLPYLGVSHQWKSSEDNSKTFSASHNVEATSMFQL
APJ antag – antagonists of human apelin receptor APJ, primary screen, CHO-K1 cells, beta-arrestin complementation, luminescence | AID 2521, 2010 | 0.32% of 330,000 active | P35414 | inhibition, % at 20 µM;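 active = inhibition above about 40% at 20 µM, limit read from the data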;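 also: cells challenged with 10 nM apelin-13 agonist together with compound; plate controls were apelin-13 plus DMSO wells for no effect and DMSO wells lacking apelin-13 for full effect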
CCR6 antag – CCR6 receptor antagonists, primary screen, cell-based, CHO-K1, luminescence, beta-arrestin, uHTS. CHO-K1 CCR6 PathHunter beta-arrestin, CCL20-stimulated. 0.49% of 340,000 active. AID 493098, 2011. C-C chemokine receptor type 6 (Homo sapiens), P51684. inhibition, % at 20 µM;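 active = compounds whose inhibition of the agonist-driven luminescence signal at 20 µM reaches about 50%, limit read from the data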;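 also: cells stimulated with CCL20 at 14 nM final; plate controls were DMSO with CCL20 for no effect and DMSO without agonist for full effect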
EBI2 block – EBI2 receptor antagonists, beta-arrestin recruitment, primary screen, cell-based, luminescence, 7a,25-OHC stimulation, uHTS; 7a,25-OHC stimulated; inhibition, % at 5 µM; 0.81% of 360,000 active; AID 651636, 2012; in the data active = inhibition above about 38%;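 also: enzyme fragment complementation signal reports receptor beta-arrestin coupling in cells; 0% = agonist plus DMSO wells and 100% = wells without agonist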
APJ ag – agonists of human apelin receptor APJ, primary screen, CHO-K1 cells, PathHunter beta-arrestin, luminescence; P35414; 0% DMSO wells, 100% apelin; activation, % at 20 µM; 0.11% of 330,000 active;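 active = activation more than six SD over the plate average, tested at 20 µM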;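 also: 0% = DMSO alone and 100% = apelin-13 at 10 nM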
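Material: engineered CHO-K1 APJ arrestin reporter cells; amount: 1000 CHO-K1 reporter cells seeded per well; incubation: compound stimulation 90 min at 25 °C, detection 60 min; signal: luminescent beta-gal fragment complementation, chemiluminescent substrate; read-out basis: APJ agonist activity; controls: DMSO-only wells as negative, 10 nM Apelin-13 as positive control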
Beta2AR agonist – beta2AR agonists driving receptor internalization, primary screen, cell-based, FAP fluorogen, flow cytometry; Beta-2 adrenergic receptor (Homo sapiens), P07550; Am2.2-beta2AR cells; response, % (test concentration not listed); 0.43% of 340,000 active;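 active = response above a set limit, near 3 SD of response in nonfluorescent compounds, cut at about 42% in these data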
B2AR ag CP1 – beta2AR agonists via receptor internalization, confirmation, cell-based, FAP fluorogen, flow cytometry, single point, cherry pick 1; Am2.2-beta2AR cells, FAP surface receptor; stronger effect = lower value; shares compounds with Beta2AR agonist; 25% of 1,100 active; AID 540358, 2011; percent response (surface receptor), % at 10 µM;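 active = surface receptor percent response at or below 58%, roughly 3 SD from nonfluorescent compounds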
B2AR FAP counter – flagged in Am2.2 fluorescence counterscreen for beta-2AR agonists; shares compounds with Beta2AR agonist; Am2.2 cells, FAP fluorogen flow cytometry; stronger effect = lower value; calls only at 10 µM; 1,100 tested, under 10 active; AID 588765;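 active = percent response below a set limit in fluorescence channel 1 and below 50% in channel 8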
The depositor's hits bear a star; i = inactive; nt = no result given.

SMILES	CXCR6 inh	APJ antag	CCR6 antag	EBI2 block	APJ ag	Beta2AR agonist	B2AR ag CP1	B2AR FAP counter
COc1ccc2nc(C)cc(N/N=C/c3cccc(OC)c3O)c2c1	-23.3	-18.4	10.8	16.3	7.9	21.2	nt	nt
CC(CN1CCOCC1)OC(=O)c1cccc(Cl)c1 (centres undefined)	-16.6	2.3	0.4	4.1	0.6	-4.1	nt	nt
CC1CCC(NC(=O)CCS(=O)(=O)c2ccc3c(c2)CCN3C(=O)C2CC2)CC1 (centres undefined)	5.4	18.3	5.0	-2.2	0.6	104.6*	18.0*	i
CC(C)(C)NC(=O)CSc1nc2[nH]ncc2c(=O)[nH]1	-1.7	1.0	10.6	3.8	-2.1	11.2	nt	nt
C=CCOc1ccc(/C=C2/C(=N)N3N=C(CC(=O)N4CCCC4)SC3=NC2=O)cc1OC	0.3	9.7	10.6	5.0	-2.2	14.2	nt	nt
O=C(c1ccco1)N1CCCC(c2nc3c(nnn3Cc3c(Cl)cccc3Cl)c(=O)[nH]2)C1 (centres undefined)	2.8	15.2	18.3	0.9	0.4	50.5*	124.0	i
Clc1ccc(-c2nnc(NCc3ccccc3)c3ccccc23)cc1	-5.9	0.7	2.8	27.4	3.7	10.4	nt	nt
O=C(NCCCN1CCOCC1)c1cnccn1	5.2	-9.0	-4.4	-5.5	1.9	6.4	nt	nt
CCN(CC)S(=O)(=O)c1cc(C(=O)Nc2cc(Cl)ccc2N2CCN(C)CC2)ccc1Cl	-1.2	3.7	-8.5	18.3	-2.6	74.2*	20.1*	i
CN(/N=C/c1ccc(-c2ccc([N+](=O)[O-])cc2)o1)c1ccccc1	30.6	32.7	21.6	14.4	-3.4	-395.9	nt	nt
Cc1cc(NCc2ccccc2)nc2ccccc12	-5.9	14.4	8.1	2.7	-1.1	-14.9	nt	nt
CCN(CC(=O)NC1CCS(=O)(=O)C1)Cc1nc2c(Br)cc(Br)cc2c(=O)[nH]1 (centres undefined)	-3.3	-9.9	2.9	-2.5	-0.6	-6.0	nt	nt
CCOC(=O)N1CCN(c2nnc(-c3ccc(C)cc3)c3ccccc23)CC1	-3.3	22.2	20.6	8.7	-3.5	44.9*	33.4*	i
O=C(NCCSc1ccccc1)c1ccc(Br)cc1	-0.8	6.2	26.8	10.0	1.2	-5.5	nt	nt
COc1ccc(C(=O)N2CCN(CC(=O)N3CCOCC3)CC2)cc1	-3.1	-14.3	0.5	-3.1	6.5	-11.7	nt	nt
CCCCC(=O)Nc1ccc(C(=O)N2CCCC(C(=O)OCC)C2)cc1 (centres undefined)	-2.7	-16.3	-5.8	4.5	-3.9	61.5*	40.6*	i
O=C(COC(=O)c1ccccc1C(=O)c1ccc(Cl)c([N+](=O)[O-])c1)NC1CCCCCC1	10.5	36.2	16.4	53.0*	5.2	53.0*	9.7*	i
C=CCn1c(-c2ccccc2OC)n[nH]c1=S	0.4	4.8	4.6	-11.9	-2.6	-0.3	nt	nt
O=C(NC1CC(=O)N(c2ccc(Cl)cc2)C1)C1CC1 (centres undefined)	10.0	2.3	-8.1	15.3	-4.8	-3.5	nt	nt
S=C(Cc1ccccc1)Nc1ccccc1	5.6	nt	12.4	3.5	nt	-1.2	nt	nt
CCOC(=O)CS(=O)(=O)CC(=O)Nc1ccc([N+](=O)[O-])cc1OC	-11.7	-7.0	-3.0	1.2	-0.8	85.6*	89.6	i
CC1(C)Cc2c(cnn2-c2ccc(F)cc2)C(NC(=O)c2ccc(=O)oc2)C1 (centres undefined)	-7.7	-2.4	7.8	16.4	-6.1	-8.3	nt	nt

Screens (PubChem BioAssay)
